The text below walks through data of ChEMBL document CHEMBL2146357, “Cellular zwitterionic metabolite analogs simultaneously enhance reaction rate, thermostability, salt tolerance, and substrate specificity of α-glucosidase” (Bioorg Med Chem, 2011).

Calls of active or inactive are those of the source. The rule behind the calls is not given here.

The subject of assay [1] is Saccharomyces cerevisiae. Put plainly: Activity of commercial yeast alpha-glucosidase assessed as production of p-nitrophenol using p-nitrophenyl-alpha-D-glucopyranoside as substrate at 50 mM after 3 mins by spectrophotometer. The essentials:
(§1)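 Enzymes were α-glucosidase from S. cerevisiae or from yeast at 2.5 × 10^-5 mg/mL, with 2.0 mM substrate and 0 or 50 mM solute in 100 mM phosphate pH 7.0 at 37 °C. p-Nitrophenol formation was read at 405 nm. Initial velocities (average of five) were expressed as the ratio of the value with solute to the value without solute.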

Assay [2] relates to Geobacillus stearothermophilus. Briefly: Activity of Bacillus stearothermophilus alpha-glucosidase activity assessed as production of p-nitrophenol using p-nitrophenyl-alpha-D-glucopyranoside as substrate at 200 mM after 3 mins by spectrophotometer. The essentials:
(§2)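 B. stearothermophilus α-glucosidase at 2.5 × 10^-5 mg/mL in 0.1 M phosphate buffer pH 7.0 with 2.0 mM p-nitrophenyl-α-D-glucopyranoside and 0–1000 mM solute, 37 °C. Release of p-nitrophenol followed at 405 nm. Initial slopes converted to velocities (ε 10900 cm^-1 M^-1), averaged over five runs. Activity = initial velocity with solute divided by initial velocity without solute.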

In assay [3] the test system is Geobacillus stearothermophilus. Briefly: Activity of Bacillus stearothermophilus alpha-glucosidase assessed as production of p-nitrophenol using p-nitrophenyl-alpha-D-glucopyranoside as substrate at 50 mM after 3 mins by spectrophotometer. Put shortly: as §2
The subject of assay [4] is Saccharomyces cerevisiae. Put plainly: Activity of Saccharomyces cerevisiae alpha-glucosidase assessed as production of p-nitrophenol using p-nitrophenyl-alpha-D-glucopyranoside as substrate at 50 mM after 3 mins by spectrophotometer. The essentials:
as §1

The test system of assay [5] is Geobacillus stearothermophilus. Briefly: Thermostabilization of Bacillus stearothermophilus alpha-glucosidase at 50 mM. Put shortly:
(§3)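 Optimum conditions were scanned with 0 or 50 mM solute, 2.5 × 10^-5 mg/mL B. stearothermophilus α-glucosidase and 2.0 mM substrate in 0.10 M phosphate. pH was varied from 6.4 to 7.9, NaCl from 0 to 2.5 M, and temperature was also varied. Activity was read as p-nitrophenol release at 405 nm.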

Assay [6] relates to Geobacillus stearothermophilus. Put plainly: Effect on optimum pH of Bacillus stearothermophilus alpha-glucosidase at 50 mM. Put shortly:
as §3

Assay [7] relates to Geobacillus stearothermophilus. Briefly: Enhancement of NaCl salt tolerance at Bacillus stearothermophilus alpha-glucosidase at 50 mM. Put shortly: as §3
Assay [8] relates to Geobacillus stearothermophilus. Put plainly: Activity of Bacillus stearothermophilus alpha-glucosidase activity assessed as production of p-nitrophenol using p-nitrophenyl-alpha-D-glucopyranoside as substrate at 1000 mM after 3 mins by spectrophotometer. Put shortly: as §2
Assay [9] has as its system Geobacillus stearothermophilus. Briefly: Increase of Bacillus stearothermophilus alpha-glucosidase activity assessed as fold increase in reaction initial velocity using p-nitrophenyl-beta-D-glucopyranoside as substrate at 750 mM after 3 mins by spectrophotometer relative to control. Put shortly:
(§4)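 Enzyme: B. stearothermophilus α-glucosidase, 2.5 × 10^-5 mg/mL, with 2.0 mM substrate (p-nitrophenyl α-D-glucoside, β-D-glucoside, α-D-galactoside or α-D-mannoside) and 0, 50 or 750 mM solute in 100 mM phosphate pH 7.0 at 37 °C. Initial velocities came from A405 slopes (five measurements). Results given as v(presence)/v(absence).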

For assay [10], the system named is Prunus dulcis. Briefly: Increase of almond beta-glucosidase activity assessed as production of p-nitrophenol using p-nitrophenyl-beta-D-glucopyranoside as substrate at 50 mM after 3 mins by spectrophotometer. Put shortly: (§5)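 Almond β-glucosidase or calf-intestine alkaline phosphatase, each at 2.5 × 10^-5 mg/mL, was incubated with 2.0 mM substrate and 0 or 50 mM solute in 0.10 M phosphate pH 7.0 at 37 °C. p-Nitrophenol production was followed over incubation time by absorbance at 405 nm.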

Assay [11] has as its system Geobacillus stearothermophilus. Put plainly: Activity of Bacillus stearothermophilus alpha-glucosidase activity assessed as production of p-nitrophenol using p-nitrophenyl-alpha-D-glucopyranoside as substrate at 30 to 50 mM after 3 mins by spectrophotometer. The essentials:
as §2

In assay [12] the test system is Saccharomyces cerevisiae. Briefly: Increase of commercial yeast alpha-glucosidase activity assessed as production of p-nitrophenol using p-nitrophenyl-alpha-D-glucopyranoside as substrate at 50 mM after 3 mins by spectrophotometer. Put shortly: as §1
Assay [13] concerns Geobacillus stearothermophilus. Briefly: Increase of Bacillus stearothermophilus alpha-glucosidase activity assessed as fold increase in reaction initial velocity using p-nitrophenyl-alpha-D-galactopyranoside as substrate at 750 mM after 3 mins by spectrophotometer relative to control. Put shortly:
as §4

Assay [14] has as its system Geobacillus stearothermophilus. Briefly: Increase of Bacillus stearothermophilus alpha-glucosidase activity assessed as fold increase in reaction initial velocity using p-Nitrophenyl-alpha-D-glucopyranoside as substrate at 50 mM after 3 mins by spectrophotometer relative to control. The essentials:
as §4

Assay [15] has as its system Geobacillus stearothermophilus. Put plainly: Increase of Bacillus stearothermophilus alpha-glucosidase activity assessed as fold increase in reaction initial velocity using p-nitrophenyl-alpha-D-glucopyranoside as substrate at 750 mM after 3 mins by spectrophotometer relative to control. The essentials:
as §4

The test system of assay [16] is Geobacillus stearothermophilus. Put plainly: Increase of Bacillus stearothermophilus alpha-glucosidase activity assessed as fold increase in reaction initial velocity using p-nitrophenyl-alpha-D-galactopyranoside as substrate at 50 mM after 3 mins by spectrophotometer relative to control. Put shortly:
as §4

Assay [17] deals with Geobacillus stearothermophilus. Put plainly: Increase of Bacillus stearothermophilus alpha-glucosidase activity assessed as fold increase in reaction initial velocity using p-nitrophenyl-alpha-D-mannopyranoside as substrate at 50 mM after 3 mins by spectrophotometer relative to control. Put shortly: as §4
Assay [18] relates to Geobacillus stearothermophilus. Put plainly: Activity of Bacillus stearothermophilus alpha-glucosidase activity assessed as production of p-nitrophenol using p-nitrophenyl-alpha-D-glucopyranoside as substrate at > 50 mM after 3 mins by spectrophotometer. Put shortly:
as §2

Assay [19] concerns Geobacillus stearothermophilus. Briefly: Activity of Bacillus stearothermophilus alpha-glucosidase assessed as increase in urea concentration for enzyme deformation using p-nitrophenyl-alpha-D-glucopyranoside as substrate at 50 mM after 3 mins by spectrophotometer.
Assay [20] has as its system Geobacillus stearothermophilus. Briefly: Increase of Bacillus stearothermophilus alpha-glucosidase activity assessed as production of p-nitrophenol using p-nitrophenyl-alpha-D-glucopyranoside as substrate at 50 mM after 3 mins by spectrophotometer. The essentials: as §2
The test system of assay [21] is Saccharomyces cerevisiae. Put plainly: Increase of Saccharomyces cerevisiae alpha-glucosidase activity assessed as production of p-nitrophenol using p-nitrophenyl-alpha-D-glucopyranoside as substrate at 50 mM after 3 mins by spectrophotometer. Put shortly:
as §1

Assay [22] has as its target Intestinal-type alkaline phosphatase (Bos taurus) (UniProt P19111). Put plainly: Increase of calf intestine alkaline phosphatase activity assessed as production of p-nitrophenol using p-nitrophenylphosphate as substrate at 50 mM after 3 mins by spectrophotometer. The essentials:
as §5

Assay [23] deals with Geobacillus stearothermophilus. Briefly: Increase of Bacillus stearothermophilus alpha-glucosidase activity assessed as fold increase in reaction initial velocity using p-nitrophenyl-beta-D-glucopyranoside as substrate at 50 mM after 3 mins by spectrophotometer relative to control. Put shortly:
as §4

The test system of assay [24] is Geobacillus stearothermophilus. Briefly: Increase of Bacillus stearothermophilus alpha-glucosidase activity assessed as fold increase in reaction initial velocity using p-nitrophenyl-alpha-D-mannopyranoside as substrate at 750 mM after 3 mins by spectrophotometer relative to control. The essentials:
as §4

The subject of assay [25] is Geobacillus stearothermophilus. Put plainly: Increase of Bacillus stearothermophilus alpha-glucosidase activity at 30 mM after 3 mins by spectrophotometer relative to control. The essentials:
as §2

In assay [26] the test system is Geobacillus stearothermophilus. Briefly: Activity of Bacillus stearothermophilus alpha-glucosidase activity assessed as production of p-nitrophenol using p-nitrophenyl-alpha-D-glucopyranoside as substrate at 800 mM after 3 mins by spectrophotometer. Put shortly:
as §2

Chain of Intestinal-type alkaline phosphatase (Bos taurus) (P19111 20-506 limits assumed): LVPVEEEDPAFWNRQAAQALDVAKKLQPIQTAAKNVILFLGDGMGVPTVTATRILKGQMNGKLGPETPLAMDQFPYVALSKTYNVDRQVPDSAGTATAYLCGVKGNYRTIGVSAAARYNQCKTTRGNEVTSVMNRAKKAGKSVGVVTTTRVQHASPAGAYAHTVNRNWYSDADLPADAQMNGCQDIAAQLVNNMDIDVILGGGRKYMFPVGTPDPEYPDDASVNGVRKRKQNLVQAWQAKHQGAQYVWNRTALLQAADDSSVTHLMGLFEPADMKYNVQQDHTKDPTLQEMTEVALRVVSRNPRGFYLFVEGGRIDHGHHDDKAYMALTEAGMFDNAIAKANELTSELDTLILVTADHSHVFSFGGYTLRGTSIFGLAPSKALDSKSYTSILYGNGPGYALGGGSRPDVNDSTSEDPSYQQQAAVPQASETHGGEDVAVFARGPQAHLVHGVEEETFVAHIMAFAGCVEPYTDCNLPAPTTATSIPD

With `CCC[N+](CCC)(CCC)CC(=O)[O-]`, the outcome in assay [1], in assay [2], in assay [3] and in assay [4] was Active.
For the compound `C[N+]1(CC(=O)[O-])CCCCC1`, the result in [1] and in assay [4] was inactive. Moreover, in assay [3], the result was Active.
Turning to `OC[C@@H](O)[C@@H](O)[C@H](O)[C@@H](O)CO`, the result in [1], in assay [3] and in assay [4] was inactive.
With `C[N+]1(CC(=O)[O-])CCOCC1`, the outcome in assay [1] and in [4] was inactive. Moreover, the result in assay [3] was Active.
For the compound `O[C@H]1[C@H](O)[C@@H](O)[C@H](O)[C@@H](O)[C@H]1O`, the outcome in [1], in assay [3] and in assay [4] was inactive.
For the compound `C[N+](C)(C)CC(=O)O`, the outcome in [1], in assay [6], in [8], in assay [3] and in assay [4] was inactive. Moreover, the outcome in assay [5] and in assay [7] was Active.
Consider `OCC(O)CO`, for which the outcome in [1], in [3] and in [4] was inactive.
`CCCC[N+](CCCC)(CCCC)CC(=O)[O-]`: the fold change (FC) in [9] is 0.5; in [13] it was 0.8; in [14], 2.5; in assay [15], 0.8; in [16] it was 0.8; in assay [17], 0.9. The fold change (FC) in assay [23] amounted to 0.8; in [24] it was 0.6; in assay [25] it was 2.1. Besides, the outcome in [10], in assay [1], in assay [11], in assay [5], in assay [12] and in assay [7] was Active. Moreover, the outcome in assay [18], in assay [19], in assay [20], in [21], in [22] and in assay [3] was Active. The outcome in assay [4] was Active. The result in [6] was inactive.
Take `C[N+](C)(CC[N+](C)(C)CC(=O)[O-])CC(=O)[O-]`: the result in assay [1], in [3] and in assay [4] was inactive.
In the case of `CC[N+](CC)(CC)CC(=O)[O-]`, the outcome in assay [1] and in [4] was inactive. Moreover, the result in [26] and in assay [3] was Active.
As to `C[N+](C)(C)CCCCCC(=O)[O-]`, the result in assay [1], in assay [3] and in [4] was inactive.
As to `C[N+](C)(C)CCCC(=O)[O-]`, the outcome in assay [1], in [3] and in [4] was inactive.
